# Assay results: ChEMBL document CHEMBL1145096, “Synthesis and cytotoxic activity of two novel 1-dodecylthio-2-decyloxypropyl-3-phosphatidic acid conjugates with gemcitabine and cytosine arabinoside” (J Med Chem, 2003)
# Legend:
# HL-60 = test: Inhibitory activity against HL-60 (human, promyelocytic leukemia) cell line; format: functional, cell-based
# How it was run: (§1)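 Cells kept in log phase in RPMI-1640 with 10% FBS and 1% penicillin-streptomycin, humidified 5% CO2/95% air, 37 °C. Viability read by CellTiter 96 aqueous proliferation assay (microplate optical density). Drug-treated optical densities compared with untreated controls; IC50 obtained by nonlinear regression.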
# SCC-25 = test: Inhibitory activity against SCC-25 (human, squamous cell carcinoma, tongue) cell line; format: functional, cell-based
# How it was run: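 SCC-25 cultured in log phase in DMEM with 10% FBS, 400 ng/mL hydrocortisone and 1% penicillin-streptomycin, humidified 5% CO2/95% air, 37 °C. CellTiter 96 aqueous assay, optical density compared with untreated cells; IC50 from nonlinear regression.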
# CEM-SS = test: Inhibitory activity against CEM-SS (human T-4 lymphoblastoid clone) cell line; format: functional, cell-based; how it was run: as §1
# U373 MG = test: Inhibitory activity against U373-MG (human, glioblastoma) cell line; format: functional, cell-based, U-373MG ATCC
# How it was run: (§2)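 Maintained in log phase in MEM with 10% FBS and 1% penicillin-streptomycin at 37 °C in humidified 5% CO2. Cell proliferation read with CellTiter 96 aqueous assay by optical density. Treated versus untreated control; IC50 calculated by nonlinear regression.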
# BXPC-3 = test: Inhibitory activity against BxPC3 (human,pancreas,adenocarcinoma) cell line; format: functional, cell-based
# How it was run: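 BxPC3 grown in log phase in RPMI-1640 plus 10% FBS, 10 mM HEPES, 1.5 g/L NaHCO3, sodium pyruvate and 1% penicillin-streptomycin, at 37 °C under 5% CO2. CellTiter 96 aqueous proliferation readout by optical density. Treated wells compared with untreated controls; IC50 from nonlinear regression.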
# HT-29 = test: Inhibitory activity against HT-29 (human,colon,adenocarcinoma) cell line; format: functional, cell-based
# How it was run: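 Colon line kept in log phase in McCoy's 5A modified medium with 10% FBS and 1% penicillin-streptomycin, 37 °C, 5% CO2 humidified. Proliferation measured by CellTiter 96 aqueous assay (optical density) against untreated cells; IC50 fitted by nonlinear regression.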
# MCF7 = test: Inhibitory activity against MCF-7/WT-2'' (human, breast carcinoma) cell line; format: functional, cell-based
# How it was run: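 MCF7/WT-2' grown in log phase in D-MEM/F-12 with 10% FBS, 10 μg/mL insulin and 1% penicillin-streptomycin, 37 °C, 5% CO2. Read-out was CellTiter 96 aqueous proliferation assay (optical density) versus untreated control. IC50 derived by nonlinear regression.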
# SK-LU-1 = test: Inhibitory activity against SK-LU-1 (human,lung,adenocarcinoma) cell line; format: functional, cell-based; how it was run: as §2
# BG-1 cell line = test: Inhibitory activity against BG-1 (human, […] adenocarcinoma) cell line; format: functional, cell-based; how it was run: as §1
# HeLa = test: Inhibitory activity against HeLa (human, epitheloid carcinoma, cervix) cell line; format: functional, cell-based
# How it was run: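 HeLa maintained in log phase in DMEM, 10% FBS, 1% penicillin-streptomycin, humidified 5% CO2 at 37 °C. Growth quantified with CellTiter 96 aqueous assay by microplate optical density. Values expressed relative to untreated controls; IC50 by nonlinear regression.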
SMILES,IC50 (HL-60) [nM],IC50 (SCC-25) [nM],IC50 (CEM-SS) [nM],IC50 (U373 MG) [nM],IC50 (BXPC-3) [nM],IC50 (HT-29) [nM],IC50 (MCF7) [nM],IC50 (SK-LU-1) [nM],IC50 (BG-1 cell line) [nM],IC50 (HeLa) [nM]
CCCCCCCCCCCCSCC(COP(=O)(O)OCC1OC(n2ccc(N)nc2=O)[C@@H](O)C1O)OCCCCCCCCCC (some centres not stated),67300,–,–,–,–,–,–,–,–,–
CCCCCCCCCCCCSCC(COP(=O)(O)OC[C@H]1O[C@@H](n2ccc(N)nc2=O)C(F)(F)[C@@H]1O)OCCCCCCCCCC (some centres not stated),1800,590,600,290,1590,750,1730,1120,1840,690
Nc1ccn([C@@H]2O[C@H](CO)[C@@H](O)[C@@H]2O)c(=O)n1 [CYTARABINE],760,–,–,–,–,–,–,–,–,–
Nc1ccn([C@@H]2O[C@H](CO)[C@@H](O)C2(F)F)c(=O)n1 [GEMCITABINE],330,47,30,130,160,43,1660,55,680,8
